Source: ChEMBL document CHEMBL5046302, “Identification and Evaluation of Brominated Carbazoles as a Novel Antibiotic Adjuvant Scaffold in MRSA” (2022)
In brackets after ≈: the same amount, converted by molar mass.

Experiments:
Assay type in all cases: functional
Staphylococcus aureus [1] = test: Potentiation of cefoxitin induced antibacterial activity against methicillin-resistant Staphylococcus aureus ATCC 43300 assessed as cefoxitin MIC at 50 uM after 18 hrs by CLSI protocol based broth microdilution assay
Staphylococcus aureus [2] = test: Potentiation of ceftazidime induced antibacterial activity against methicillin-resistant Staphylococcus aureus USA100 assessed as fold change in ceftazidime MIC at 50 uM after 18 hrs by CLSI protocol based broth microdilution assay
Staphylococcus aureus [3] = test: Potentiation of ceftazidime induced antibacterial activity against methicillin-resistant Staphylococcus aureus COL assessed as ceftazidime MIC at 50 uM after 18 hrs by CLSI protocol based broth microdilution assay
Staphylococcus aureus [4] = test: Potentiation of oxacillin induced antibacterial activity against methicillin-resistant Staphylococcus aureus USA 100 assessed as fold change in oxacillin MIC at 50 uM after 18 hrs by CLSI protocol based broth microdilution assay
Staphylococcus aureus [5] = test: Potentiation of ampicillin induced antibacterial activity against methicillin-resistant Staphylococcus aureus USA300 assessed as fold change in ampicillin MIC at 50 uM after 18 hrs by CLSI protocol based broth microdilution assay
Staphylococcus aureus [6] = test: Potentiation of ampicillin induced antibacterial activity against methicillin-resistant Staphylococcus aureus USA100 assessed as ampicillin MIC at 50 uM after 18 hrs by CLSI protocol based broth microdilution assay
Staphylococcus aureus [7] = test: Potentiation of cefoxitin induced antibacterial activity against methicillin-resistant Staphylococcus aureus USA300 assessed as fold change in cefoxitin MIC at 50 uM after 18 hrs by CLSI protocol based broth microdilution assay
Staphylococcus aureus [8] = test: Potentiation of ampicillin induced antibacterial activity against methicillin-resistant Staphylococcus aureus COL assessed as ampicillin MIC at 50 uM after 18 hrs by CLSI protocol based broth microdilution assay
Staphylococcus aureus [9] = test: Potentiation of ampicillin induced antibacterial activity against methicillin-resistant Staphylococcus aureus COL assessed as fold change in ampicillin MIC at 50 uM after 18 hrs by CLSI protocol based broth microdilution assay
Staphylococcus aureus [10] = test: Potentiation of cefoxitin induced antibacterial activity against methicillin-resistant Staphylococcus aureus USA100 assessed as fold change in cefoxitin MIC at 50 uM after 18 hrs by CLSI protocol based broth microdilution assay
Staphylococcus aureus [11] = test: Potentiation of methicillin induced antibacterial activity against methicillin-resistant Staphylococcus aureus COL assessed as methicillin MIC at 50 uM after 18 hrs by CLSI protocol based broth microdilution assay
Staphylococcus aureus [12] = test: Potentiation of cefoxitin induced antibacterial activity against methicillin-resistant Staphylococcus aureus COL assessed as fold change in cefoxitin MIC at 50 uM after 18 hrs by CLSI protocol based broth microdilution assay
Staphylococcus aureus [13] = test: Potentiation of oxacillin induced antibacterial activity against methicillin-resistant Staphylococcus aureus ATCC 43300 assessed as oxacillin MIC at 50 uM after 18 hrs by CLSI protocol based broth microdilution assay
Staphylococcus aureus [14] = test: Potentiation of oxacillin induced antibacterial activity against methicillin-resistant Staphylococcus aureus COL assessed as oxacillin MIC at 50 uM after 18 hrs by CLSI protocol based broth microdilution assay
Staphylococcus aureus [15] = test: Antibacterial activity against methicillin-resistant Staphylococcus aureus ATCC 43300 assessed as inhibition of bacterial growth after 18 hrs by CLSI protocol based broth microdilution assay
Outline: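 Broth microdilution MIC of carbazole alone vs MRSA ATCC 43300, tested up to 200 μM.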

Staphylococcus aureus [16] = test: Potentiation of cefoxitin induced antibacterial activity against methicillin-resistant Staphylococcus aureus COL assessed as cefoxitin MIC at 50 uM after 18 hrs by CLSI protocol based broth microdilution assay
Staphylococcus aureus [17] = test: Potentiation of ampicillin induced antibacterial activity against methicillin-resistant Staphylococcus aureus USA100 assessed as fold change in ampicillin MIC at 50 uM after 18 hrs by CLSI protocol based broth microdilution assay
Staphylococcus aureus [18] = test: Potentiation of methicillin induced antibacterial activity against methicillin-resistant Staphylococcus aureus USA100 assessed as methicillin MIC at 50 uM after 18 hrs by CLSI protocol based broth microdilution assay
Staphylococcus aureus [19] = test: Potentiation of cefoxitin induced antibacterial activity against methicillin-resistant Staphylococcus aureus ATCC 43300 assessed as fold change in cefoxitin MIC at 50 uM after 18 hrs by CLSI protocol based broth microdilution assay
Staphylococcus aureus [20] = test: Potentiation of methicillin induced antibacterial activity against methicillin-resistant Staphylococcus aureus USA300 assessed as methicillin MIC at 50 uM after 18 hrs by CLSI protocol based broth microdilution assay
Staphylococcus aureus [21] = test: Potentiation of oxacillin induced antibacterial activity against methicillin-resistant Staphylococcus aureus ATCC 43300 assessed as fold change in oxacillin MIC at 50 uM after 18 hrs by CLSI protocol based broth microdilution assay
Staphylococcus aureus [22] = test: Potentiation of oxacillin induced antibacterial activity against methicillin-resistant Staphylococcus aureus USA100 assessed as oxacillin MIC at 50 uM after 18 hrs by CLSI protocol based broth microdilution assay
Staphylococcus aureus [23] = test: Potentiation of ampicillin induced antibacterial activity against methicillin-resistant Staphylococcus aureus ATCC 43300 assessed as fold change in ampicillin MIC at 50 uM after 18 hrs by CLSI protocol based broth microdilution assay
Staphylococcus aureus [24] = test: Potentiation of ceftazidime induced antibacterial activity against methicillin-resistant Staphylococcus aureus ATCC 43300 assessed as ceftazidime MIC at 50 uM after 18 hrs by CLSI protocol based broth microdilution assay
Staphylococcus aureus [25] = test: Potentiation of ceftazidime induced antibacterial activity against methicillin-resistant Staphylococcus aureus ATCC 43300 assessed as fold change in ceftazidime MIC at 50 uM after 18 hrs by CLSI protocol based broth microdilution assay
Staphylococcus aureus [26] = test: Potentiation of methicillin induced antibacterial activity against methicillin-resistant Staphylococcus aureus ATCC 43300 assessed as methicillin MIC at 50 uM after 18 hrs by CLSI protocol based broth microdilution assay
Staphylococcus aureus [27] = test: Potentiation of methicillin induced antibacterial activity against methicillin-resistant Staphylococcus aureus COL assessed as fold change in methicillin MIC at 50 uM after 18 hrs by CLSI protocol based broth microdilution assay
Staphylococcus aureus [28] = test: Potentiation of ceftazidime induced antibacterial activity against methicillin-resistant Staphylococcus aureus USA300 assessed as fold change in ceftazidime MIC at 50 uM after 18 hrs by CLSI protocol based broth microdilution assay
Staphylococcus aureus [29] = test: Potentiation of cefoxitin induced antibacterial activity against methicillin-resistant Staphylococcus aureus USA100 assessed as cefoxitin MIC at 50 uM after 18 hrs by CLSI protocol based broth microdilution assay
Staphylococcus aureus [30] = test: Potentiation of ceftazidime induced antibacterial activity against methicillin-resistant Staphylococcus aureus COL assessed as fold change in ceftazidime MIC at 50 uM after 18 hrs by CLSI protocol based broth microdilution assay
Staphylococcus aureus [31] = test: Potentiation of methicillin induced antibacterial activity against methicillin-resistant Staphylococcus aureus USA100 assessed as fold change in methicillin MIC at 50 uM after 18 hrs by CLSI protocol based broth microdilution assay
Staphylococcus aureus [32] = test: Upregulation of pbp2 gene expression in methicillin-resistant Staphylococcus aureus ATCC 43300 assessed as fold change by RT-PCR method

Compound | MIC (Staphylococcus aureus [1]) [µg/mL] | fold change (FC) (Staphylococcus aureus [2]) | MIC (Staphylococcus aureus [3]) [µg/mL] | fold change (FC) (Staphylococcus aureus [4]) | fold change (FC) (Staphylococcus aureus [5]) | MIC (Staphylococcus aureus [6]) [µg/mL] | fold change (FC) (Staphylococcus aureus [7]) | MIC (Staphylococcus aureus [8]) [µg/mL] | fold change (FC) (Staphylococcus aureus [9]) | fold change (FC) (Staphylococcus aureus [10]) | MIC (Staphylococcus aureus [11]) [µg/mL] | fold change (FC) (Staphylococcus aureus [12]) | MIC (Staphylococcus aureus [13]) [µg/mL] | MIC (Staphylococcus aureus [14]) [µg/mL] | MIC (Staphylococcus aureus [15]) [µM] | MIC (Staphylococcus aureus [16]) [µg/mL] | fold change (FC) (Staphylococcus aureus [17]) | MIC (Staphylococcus aureus [18]) [µg/mL] | fold change (FC) (Staphylococcus aureus [19]) | MIC (Staphylococcus aureus [20]) [µg/mL] | other results
Brc1ccc2[nH]c3ccc(Br)cc3c2c1 | 32 | 4 | 1020 | 4 | 1 | 32 | 1 | 8 | 2 | 2 | 1020 | 1 | 8 | 128 | > 200 | 512 | 1 | 32 | 2 | 8 | fold change (FC) (Staphylococcus aureus [21]): 4; MIC (Staphylococcus aureus [22]): 128 µg/mL; fold change (FC) (Staphylococcus aureus [23]): 1; MIC (Staphylococcus aureus [24]): 128 µg/mL; fold change (FC) (Staphylococcus aureus [25]): 1; MIC (Staphylococcus aureus [26]): 2 µg/mL; fold change (FC) (Staphylococcus aureus [27]): 1; fold change (FC) (Staphylococcus aureus [28]): 1; MIC (Staphylococcus aureus [29]): 64 µg/mL; fold change (FC) (Staphylococcus aureus [30]): 1; fold change (FC) (Staphylococcus aureus [31]): 16
Brc1cccc2c1[nH]c1ccccc12 | 16 | 2 | 1020 | 512 | 1 | 8 | 2 | 16 | 2 | 16 | 1020 | 1 | 4 | 512 | > 200 | 256 | 4 | 8 | 4 | 8 | fold change (FC) (Staphylococcus aureus [32]): 2; fold change (FC) (Staphylococcus aureus [21]): 8; MIC (Staphylococcus aureus [22]): 0.5 µg/mL; fold change (FC) (Staphylococcus aureus [23]): 8; MIC (Staphylococcus aureus [24]): 64 µg/mL; fold change (FC) (Staphylococcus aureus [25]): 2; MIC (Staphylococcus aureus [26]): 4 µg/mL; fold change (FC) (Staphylococcus aureus [27]): 1; fold change (FC) (Staphylococcus aureus [28]): 1; MIC (Staphylococcus aureus [29]): 16 µg/mL; fold change (FC) (Staphylococcus aureus [30]): 1; fold change (FC) (Staphylococcus aureus [31]): 64
Brc1cccc2[nH]c3ccccc3c12 | – | – | – | – | – | – | – | – | – | – | – | – | – | – | 100 (≈ 24.6 µg/mL) | – | – | – | – | – | fold change (FC) (Staphylococcus aureus [32]): 2
